# According to ChEMBL document CHEMBL5712915, “The Role of the Histone Methyltransferase EZH2 in Liver Inflammation and Fibrosis in STAM NASH Mice” (Biology (Basel), 2020):
# The source made the active and inactive calls. No cut-off for these calls is given here.
# Tests used:
# Mus musculus [1] = experiment: Anti-NASH activity in streptozotocin induced C57BL/6 mouse STAM model administered at 10 mg/kg, po daily for 3 weeks by hematoxylin and eosin staining analysis; format: functional, organism-based
# In short: (§1)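 Male C57BL/6 pups given streptozotocin (200 μg per mouse) at two days old, high-fat diet from four weeks. Dosed orally once daily at 10 mg/kg from six to nine weeks of age. Liver fixed in 10% neutral buffered formalin and paraffin-embedded. 5-μm sections stained with H&E, or with Oil Red O for hepatic lipid.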
# Mus musculus [2] = experiment: Anti-NASH activity in streptozotocin induced C57BL/6 mouse STAM model assessed as reduction of liver steatosis administered at 10 mg/kg, po daily for 3 weeks by oil red O staining analysis; format: functional, organism-based; in short: as §1
# [3] = Toxicity in streptozotocin induced C57BL/6 mouse STAM model assessed as change in body weight at 10 mg/kg, po daily for 3 weeks; format: organism-based; details: in vivo, 504 h
# In short: (§2)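 In STAM mice (male C57BL/6, streptozotocin 200 μg per mouse at day 2, high-fat diet from week 4), oral dosing at 10 mg/kg once daily from six to nine weeks. Body weight recorded daily between 15:00 and 17:00. Liver, kidney and white adipose tissue weights expressed relative to body weight. Means ± SE; one-way ANOVA with Newman–Keuls test.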
# Mus musculus [4] = experiment: Antiinflammatory activity in streptozotocin induced C57BL/6 mouse STAM model assessed as reduction of glucose level administered at 10 mg/kg, po daily for 3 weeks; format: functional, organism-based
# In short: (§3)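 Streptozotocin (200 μg per mouse) given to two-day-old male C57BL/6 pups, high-fat diet from four weeks. Oral dosing at 10 mg/kg once daily for three weeks, starting at six weeks of age. Under anesthesia 500 μl blood collected and serum separated for TNF-α, ALT and glucose. Means ± SE; one-way ANOVA with Newman–Keuls test.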
# [5] = biological target: Histone-lysine N-methyltransferase EZH2 (Mus musculus) (UniProt Q61188); experiment: In vivo inhibition of EZH2 in streptozotocin induced C57BL/6 mouse STAM model assessed as reduction mRNA level administered at 10 mg/kg, po for 3 weeks; format: functional, organism-based
# In short: (§4)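 STAM mice: male C57BL/6 pups given streptozotocin (200 μg per mouse) at day 2, high-fat diet from week 4, oral dosing at 10 mg/kg once daily from weeks 6–9. Liver total RNA reverse transcribed. qPCR run for 40 cycles of 95 °C 15 s, 55–60 °C 15 s, 72 °C 30 s. Comparative Ct method, normalized to GAPDH/18S, compared with control group.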
# Mus musculus [6] = experiment: Antiinflammatory activity against streptozotocin induced C57BL/6 mouse STAM model assessed as reduction of IFN-gamma expression administered at 10 mg/kg, po for 3 weeks; format: functional, organism-based; in short: as §4
# [7] = Toxicity in streptozotocin induced C57BL/6 mouse STAM model assessed as change in kidney weight at 10 mg/kg, po daily for 3 weeks; format: organism-based; details: in vivo, 504 h; in short: as §2
# Mus musculus [8] = experiment: Antiinflammatory activity against streptozotocin induced C57BL/6 mouse STAM model assessed as increase in Runx3 mRNA expression administered at 10 mg/kg, po for 3 weeks; format: functional, organism-based; in short: as §4
# Mus musculus [9] = experiment: Antiinflammatory activity in streptozotocin induced C57BL/6 mouse STAM model assessed as reduction of TNF-alpha level administered at 10 mg/kg, po daily for 3 weeks; format: functional, organism-based; in short: as §3
# [10] = Toxicity in streptozotocin induced C57BL/6 mouse STAM model assessed as change in white adipose tissue weight at 10 mg/kg, po daily for 3 weeks; format: organism-based; details: in vivo, 504 h; in short: as §2
# Mus musculus [11] = experiment: Antiinflammatory activity in streptozotocin induced C57BL/6 mouse STAM model assessed as reduction of ALT level administered at 10 mg/kg, po daily for 3 weeks; format: functional, organism-based; in short: as §3
# [12] = Toxicity in streptozotocin induced C57BL/6 mouse STAM model assessed as change in liver weight at 10 mg/kg, po daily for 3 weeks; format: organism-based; details: in vivo, 504 h; in short: as §2
# Chain of Histone-lysine N-methyltransferase EZH2 (Mus musculus) (Q61188 whole entry): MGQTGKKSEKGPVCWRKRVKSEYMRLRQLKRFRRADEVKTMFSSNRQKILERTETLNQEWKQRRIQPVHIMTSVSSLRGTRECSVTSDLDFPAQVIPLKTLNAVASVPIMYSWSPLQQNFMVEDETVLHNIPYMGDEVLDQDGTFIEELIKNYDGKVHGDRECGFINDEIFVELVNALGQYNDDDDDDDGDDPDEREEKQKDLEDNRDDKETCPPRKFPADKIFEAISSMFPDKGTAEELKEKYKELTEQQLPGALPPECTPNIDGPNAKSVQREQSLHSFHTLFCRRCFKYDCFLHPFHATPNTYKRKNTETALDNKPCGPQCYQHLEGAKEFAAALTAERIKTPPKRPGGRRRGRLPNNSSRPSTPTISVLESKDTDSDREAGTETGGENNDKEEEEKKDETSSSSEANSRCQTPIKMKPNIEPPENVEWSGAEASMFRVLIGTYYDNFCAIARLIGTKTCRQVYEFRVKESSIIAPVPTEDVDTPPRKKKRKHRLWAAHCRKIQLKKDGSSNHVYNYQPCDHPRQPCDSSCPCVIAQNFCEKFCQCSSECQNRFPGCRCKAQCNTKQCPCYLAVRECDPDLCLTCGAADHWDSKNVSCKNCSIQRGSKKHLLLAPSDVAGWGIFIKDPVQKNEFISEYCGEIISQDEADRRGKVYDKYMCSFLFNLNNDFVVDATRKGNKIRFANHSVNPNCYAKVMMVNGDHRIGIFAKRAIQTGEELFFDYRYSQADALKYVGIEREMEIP
SMILES,Activity (Mus musculus [1]),Activity (Mus musculus [2]),Activity [3],Activity (Mus musculus [4]),inhibition [5],Activity (Mus musculus [6]),Activity [7],Activity (Mus musculus [8]),Activity (Mus musculus [9]),Activity [10],Activity (Mus musculus [11]),Activity [12]
CC[C@H]1[C@@H](O)[C@@H]2[C@H](CC[C@]3(C)[C@@H]([C@H](C)CCC(=O)O)CC[C@@H]23)[C@@]2(C)CC[C@@H](O)C[C@@H]12,Active,Active,–,–,–,–,–,–,–,–,–,–
CCCc1cc(C)[nH]c(=O)c1CNC(=O)c1cc(-c2ccc(N3CCN(C(C)C)CC3)nc2)cc2c1cnn2C(C)C,Active,Active,Non-Toxic,inactive,Active,Active,Non-Toxic,Active,Active,Non-Toxic,inactive,Non-Toxic
CCN(c1cc(-c2ccc(CN3CCOCC3)cc2)cc(C(=O)NCc2c(C)cc(C)[nH]c2=O)c1C)C1CCOCC1 [TAZEMETOSTAT],Active,Active,Non-Toxic,inactive,–,Active,Non-Toxic,Active,inactive,Non-Toxic,inactive,Non-Toxic
